ChEMBL document CHEMBL1671807, “Structure-activity relations on [1-(3,5-difluoro-4-hydroxyphenyl)-1H-pyrrol-3-yl]phenylmethanone. The effect of methoxy substitution on aldose reductase inhibitory activity and selectivity” (Bioorg Med Chem, 2011)

Experiments:
[1] = species: Rattus norvegicus; experiment: Selectivity index, ratio of IC50 for rat kidney ALR1 to IC50 for rat lens ALR2; assay type: tissue-based; details: Lens of camera-type eye
Procedure, shortened: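 Ratio of IC50 values: rat kidney enzyme assayed with D-glucuronate at 37 °C, rat lens enzyme with D,L-glyceraldehyde at 30 °C. Both read as NADPH consumption at 340 nm, five compound concentrations, IC50 from the linear part of the log dose–response curve, triplicate.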

[2] = target: Aldo-keto reductase family 1 member B1 (Rattus norvegicus, UniProt P07943); experiment: Inhibition of rat lens ALR2; assay type: tissue-based, Lens of camera-type eye
Procedure, shortened: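 Partially purified rat lens enzyme (water homogenate, supernatant after 40% ammonium sulfate). NADPH consumption read at 340 nm with D,L-glyceraldehyde as substrate at 30 °C. Compounds dissolved in 10% aqueous NaHCO3 and tested at five concentrations. IC50 from least-squares fit of the linear part of the log dose–response curve; triplicate.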

[3] = Inhibition of rat kidney ALR1
Procedure, shortened: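 Enzyme partially purified from Fischer-344 rat kidney by ammonium sulfate fractionation (40/50/75%) and DEAE treatment, with no detectable ALR2 activity. NADPH consumption followed at 340 nm with D-glucuronate substrate at 37 °C. Compounds in 10% aqueous NaHCO3, five concentrations. IC50 from least-squares fit of the linear part of the log dose–response; triplicate.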

[4] = Antioxidant activity assessed as inhibition of AAPH-induced lipid peroxidation of DOPC liposomes; assay type: functional
Procedure, shortened: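 Unilamellar DOPC liposomes, 0.8 mM final, in 20 mM phosphate buffer pH 7.4, incubated with compound at 10–300 µM and AAPH (10 mM final) at 50 °C for 80 min. Lipids extracted with CHCl3/MeOH 2:1 containing 0.05% BHT. Hydroperoxides read by the thiocyanate method at 500 nm against a cumene hydroperoxide calibration. IC50 from the linear part of the semilog inhibition plot; triplicate.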

[5] = Inhibition of glucose-induced sorbitol accumulation in rat lens at 100 uM (Rbv = 643.5+/-133 nmol/g); assay type: functional, Lens of camera-type eye

| IC50 [2] [µM] | IC50 [3] [µM] | IC50 [4] [µM] | SMILES | Ratio IC50 [1] | Activity [5] [nmol/g] |
| --- | --- | --- | --- | --- | --- |
| 9.93 | 51.8 |  | COc1cccc(C(=O)c2ccn(-c3cc(F)c(O)c(F)c3)c2)c1 | 5.2 |  |
| 24.9 | > 100 |  | COc1ccc(C(=O)c2ccn(-c3cc(F)c(O)c(F)c3)c2)cc1 | > 4 |  |
| 0.39 | 27.8 | 35.8 | COc1ccc(C(=O)c2cccn2-c2cc(F)c(O)c(F)c2)cc1 | 71.6 | 203.5 |
| 1.26 | 1.61 |  | O=C(c1ccccc1)c1ccn(-c2ccc(F)c(O)c2F)c1 | 1.3 |  |
| 1.06 | 4.6 |  | O=C(c1ccccc1)c1cccn1-c1cc(F)c(O)c(F)c1 | 4.3 |  |
| 1.18 | 23.5 |  | COc1cccc(C(=O)c2cccn2-c2cc(F)c(O)c(F)c2)c1 | 19.9 |  |
|  | 13.4 |  | O=C(c1ccccc1)c1ccn(-c2cc(F)c(O)c(F)c2)c1 | 33.8 |  |
